In the library only some 3.5% were active in any assay of this set; here they are far more common.
RGS4 block: RGS4 inhibitors, primary screen, cell-based, HEK293 M3R inducible RGS4, calcium flux | Regulator of G-protein signaling 4 (Homo sapiens), P49798 | Fluo-4 calcium flux; stronger effect = higher value; triggered by carbachol at its EC20 | B-score at 10 µM | actives 0.45% (n = 310,000) | AID 463165, 2010;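 active = B-score, a plate-corrected calcium signal, over three deviations above library mean, with baseline fluorescence within five deviations of library mean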;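 also: RGS4 expression induced by doxycycline in cells with stable M3 receptor; B-score is computed from the integrated fluorescence ratio over baseline after carbachol; higher B-score means a larger calcium signal and so more RGS4 inhibition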
Target sequence (P49798 whole entry, looked up): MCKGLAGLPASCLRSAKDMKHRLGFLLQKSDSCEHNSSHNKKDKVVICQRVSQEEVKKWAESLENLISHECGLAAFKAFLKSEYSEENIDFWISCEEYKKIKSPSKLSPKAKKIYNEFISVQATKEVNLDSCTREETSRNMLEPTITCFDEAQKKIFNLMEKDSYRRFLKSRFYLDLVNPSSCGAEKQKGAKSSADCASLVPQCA
MrgX1 antagonist: antagonists of human MrgX1 receptor, primary screen, HEK293 cells, Fluo-4 calcium flux. Mas-related G-protein coupled receptor member X1 (Homo sapiens), Q96LB2. BAM8-22 antagonism; stronger effect = lower value. B-score at 10 µM. actives 1.3% (n = 310,000). AID 588676, 2011;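 active = calcium-response B-score plate-corrected more than 3 library SD below zero, starting fluorescence within 5 deviations, no agonist response on first addition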;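 also: peak minus trough fluorescence over baseline after final BAM8-22 challenge near maximal dose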
Target sequence (Q96LB2 whole entry, looked up): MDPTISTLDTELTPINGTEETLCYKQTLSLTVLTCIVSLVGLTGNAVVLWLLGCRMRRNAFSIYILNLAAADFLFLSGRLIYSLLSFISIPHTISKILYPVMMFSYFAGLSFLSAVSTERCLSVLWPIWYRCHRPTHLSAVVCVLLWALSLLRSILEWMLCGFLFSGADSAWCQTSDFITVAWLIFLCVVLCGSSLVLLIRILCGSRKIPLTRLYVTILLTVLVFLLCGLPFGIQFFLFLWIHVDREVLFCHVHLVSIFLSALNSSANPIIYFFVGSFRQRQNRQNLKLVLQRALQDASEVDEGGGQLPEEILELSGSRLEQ
MrgX1 PAM: positive allosteric modulators of MrgX1, primary screen, HEK293 cells, Fluo-4 calcium flux; FDSS; stronger effect = higher value; AID 588675, 2011; actives 0.63% (n = 310,000); B-score at 10 µM; Mas-related G-protein coupled receptor member X1 (Homo sapiens), Q96LB2;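 active = plate-corrected calcium response at least 3 library SD above typical, normal starting fluorescence, not activating the receptor alone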;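 also: compound read alongside a low EC10 to EC30 dose of BAM8-22 agonist; peak minus trough fluorescence over baseline measured at the second addition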
RGS4 act: RGS4 potentiators or activators, primary screen, cell-based, HEK293 M3R inducible RGS4, calcium flux. carbachol calcium flux Fluo4; stronger effect = lower value. B-score at 10 µM. actives 0.92% (n = 310,000);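 active = B-score of the integrated calcium signal more than 4 SD below the library mean, with starting fluorescence not abnormally high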;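 also: negative B-score means reduced calcium response which marks RGS4 activation or potentiation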
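Test system: HEK293 cells with stable M3R and inducible RGS4; also added: carbachol at ECmax as muscarinic agonist stimulus; schedule: dye loading 30 min 37 °C, buffer rest 30 min RT; technique: kinetic calcium fluorescence imaging with Fluo4-AM dye, 2 µM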
MrgX1 agonist: agonists of human MrgX1 receptor, primary screen, HEK293 cells, Fluo-4 calcium flux | B-score at 10 µM | Fluo-4 calcium fluorescence, agonist mode; stronger effect = higher value | AID 588627, 2011 | Mas-related G-protein coupled receptor member X1 (Homo sapiens), Q96LB2 | actives 0.44% (n = 310,000);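 active = calcium response B-score plate-corrected fluorescence ratio at least 3 library SD, with starting fluorescence B-score inside 5 SD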
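Material – MrgX1-expressing HEK293 cells · Input – 15,000 cells seeded per well · Dosing – compound as first of three additions · Times – overnight seeding, then 1 h dark dye loading · Measured by – kinetic Fluo-4 NW fluorescence of intracellular calcium · Read-out – B-scored fluorescence response ratio · Benchmarks – positive and negative control wells on each plate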
Numbers without * were called inactive; i = inactive.

SMILES	RGS4 block	MrgX1 antagonist	MrgX1 PAM	RGS4 act	MrgX1 agonist
CCOC(=O)C1CCCN(S(=O)(=O)c2ccc(S(=O)(=O)N3CCCC3)cc2)C1 (centres undefined)	i	-5.26*	i	i	i
O=[N+]([O-])c1c(Nc2ccccc2O)cc(Cl)c2nonc12	i	-11.8*	i	i	i
Cc1c(Br)c([N+](=O)[O-])nn1CC(=O)NCCc1c[nH]c2ccccc12	i	-5*	i	i	i
O=C(Nc1ccc2nc3n(c(=O)c2c1)CCCCC3)c1cc([N+](=O)[O-])ccc1F	i	i	i	i	i
O=C(CSc1nnc(CNc2ccc(F)cc2)o1)N1c2ccccc2Sc2ccccc21	i	i	i	i	i
O=C(O)[C@@H]1CSC2c3ccccc3C(=O)N21 (some centres undefined)	i	i	i	i	i
N#CC1=C(N)OC2=C(CC/C2=C\c2ccccc2)C1c1ccccc1 (centres undefined)	i	i	i	i	140*
CC(C(=O)NN)c1ccc([N+](=O)[O-])cc1 (centres undefined)	i	i	9.24*	i	i
CN(C(=O)Cn1cc(C(F)(F)F)cc(Cl)c1=O)C1CCS(=O)(=O)C1 (centres undefined)	i	i	i	i	i
CN1CCN(C(=O)CCN2C(=O)c3ccccc3S2(=O)=O)CC1	i	-7.45*	i	i	i
CCOC(=O)N1CCN(C(=O)c2c[nH]c3ccc(S(=O)(=O)N(C)c4ccccc4C)cc3c2=O)CC1	i	i	i	i	i
CCCSc1ccc([C@H]2N[C@@](C)(C(=O)OC)[C@H]3C(=O)N(C)C(=O)[C@@H]23)cc1	i	i	i	i	i
Cc1cc2ncn(C(=O)c3c(-c4c(Cl)cccc4Cl)noc3C)c2cc1C	i	i	i	-7.19*	i
Cc1ccc(C(=O)NC(=S)NNC(=O)c2ccc([N+](=O)[O-])cc2)cc1	i	i	i	i	40.5*
CC(C)(C#CC(O)(c1ccccc1)c1ccccc1)N1CCCCC1	i	i	i	-7.09*	i
CCOCCCNc1nc2c(C)cccn2c(=O)c1/C=C1\SC(=S)N(C(C)CC)C1=O (centres undefined)	i	-15.2*	i	i	i
Clc1ccc2c(NCc3ccccc3)ccnc2c1	i	i	i	i	31.9*
Cc1nc2c([nH]c3ccccc32)c(=O)n1N	i	i	i	i	i
COc1ccc(S(=O)(=O)N2CCC3(CC2)OCCN3S(=O)(=O)c2c(C)cc(C)cc2C)cc1	i	i	i	i	i
COc1cc(NC(=O)CSc2ncnc3scc(-c4ccccc4)c23)c(C(=O)O)cc1OC	i	i	i	i	i
Cc1onc(-c2ccccc2Cl)c1C(=O)N1CCc2ccccc2C1	i	i	i	-7.3*	i
O=C(Nc1nnc(-c2ccc(F)cc2)o1)c1cccc([N+](=O)[O-])c1	i	i	i	i	58.1*
O=C(Cn1c(=O)n(-c2cccc(C(F)(F)F)c2)c(=O)c2sccc21)NCC1CCCO1 (centres undefined)	i	i	i	i	i
CCCCCCCCCCCCN1[C@@H](CC(=O)O)c2cc(F)ccc2S1(=O)=O	i	i	i	-7.69*	i
CC1CN(c2nc3ccccc3nc2SCC(=O)Nc2cccc(C(F)(F)F)c2)CC(C)O1 (centres undefined)	i	i	i	-7.61*	i
SMILES	RGS4 block	MrgX1 antagonist	MrgX1 PAM	RGS4 act	MrgX1 agonist
Cc1cccc(C)c1NC(=O)CN1C(=O)CCSc2ccc(S(=O)(=O)N3CCCC3)cc21	i	i	i	i	i
CC(C)(C)C(=O)COC(=O)c1c2c(nc3ccccc13)CCC2	i	i	i	i	i
Cc1ccc(OC(=O)C2c3ccccc3Oc3ccccc32)cc1C	i	i	i	-7.76*	i
COc1ccc2c(c1)OC(c1ccccc1)(C(F)(F)F)NC2=O (centres undefined)	i	i	i	i	i
O=C(CCl)N(c1ccccc1)c1c[nH]c2ccccc12	i	i	i	i	i
COc1ccc(-c2[nH]ncc2CN2CCN(C(=O)c3ccco3)CC2)cc1F	i	i	i	i	i
O=C1NN(c2cccc(Br)c2)C(=O)/C1=C/c1cccs1	i	i	i	i	30*
COc1cccc(NC2=C(NCCO)C(=O)c3ccccc3C2=O)c1	i	i	i	i	i
COc1ccccc1C(=O)Nc1ccc(S(=O)(=O)Nc2cnc3ccccc3n2)cc1	i	i	i	i	i
N#C/C(=C(/O)COC(=O)Cc1c[nH]c2ccccc12)c1nc2ccccc2[nH]1	i	-4.93*	i	i	i
CSc1ccc(CN2CCC(Oc3cccc(C(=O)N4CCCC4)c3)CC2)cc1	i	i	i	i	i
CNC(=S)N(CCO)Cc1cc2cc3c(cc2[nH]c1=O)OCCO3	i	i	i	i	i
COC(=O)C(Cc1ccccc1)NC(=O)CNC(=O)c1sc2ccccc2c1Cl (centres undefined)	i	i	i	i	i
C/C(=N\NC(=O)Cn1nc(C)c([N+](=O)[O-])c1C)c1ccco1	i	-5.92*	i	i	i
CSc1ccc(CN(C)C(=O)CNC(=O)c2ccc3c(c2)OCO3)cc1	i	i	i	i	i
CC(NC(=O)c1sc2cc([N+](=O)[O-])ccc2c1Cl)C(C)(C)C (centres undefined)	i	i	6.88*	i	i
COc1ccc(OCCCC(=O)OC(C)C(=O)Nc2ccc(S(N)(=O)=O)cc2)cc1 (centres undefined)	i	i	i	i	i
CCCN(CCC)S(=O)(=O)c1ccc(C(=O)OCCN2C(=O)c3cccc4c(N5CCOCC5)ccc(c34)C2=O)cc1	i	i	i	-8.74*	i
COc1ccc(CN(C(=O)CSc2nnc(-c3c[nH]c4ccccc34)o2)c2ccc(F)cc2)cc1OC	i	i	i	-8.43*	i
CCCCC[C@H](O)/C=C/[C@H]1[C@H](O)CC(=O)[C@@H]1CCCCCCC(=O)O	6.4*	i	i	i	30*
CCCCCCOC1(c2ccccc2)OC(=O)c2ccccc21 (centres undefined)	i	i	i	-6.96*	i
Cc1sc(NC(=O)c2ccco2)c(C(c2cccnc2)N2CCC(C)CC2)c1C (centres undefined)	i	i	i	-7.93*	i

Screening data from PubChem.
